In the EternaBench riboswitch data:

System: MS2 coat protein
Assay: apparent Kd, MS2 coat protein; higher = weaker binding; RNA-MaP array
Procedure, shortened: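 Designs measured on fewer than 10 clusters were excluded from the data. The rest were RNAs transcribed from sequenced DNA templates on an Illumina sequencing chip and incubated at room temperature, with or without input ligand, with fluorescently labeled MS2 coat protein at 1.5 nM to 3 μM for 0.8–1.5 h at the lowest to 10–20 min at the highest concentrations. Apparent Kd is the median of the per-cluster binding-curve fits.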

[1] = designed as: ON switch for flavin mononucleotide, no ligand
[2] = ligand present: flavin mononucleotide, designed as: ON switch for flavin mononucleotide
[3] = designed as: OFF switch for flavin mononucleotide, no ligand
[4] = ligand present: flavin mononucleotide, designed as: OFF switch for flavin mononucleotide

Row | Sequence | apparent Kd [1] | apparent Kd [2] | apparent Kd [3] | apparent Kd [4] | further results
1 | AUAGGGCGACAGAAGGGCAGUGCACGCAUUGCUGCAGGAUAUGUGGUCCACAUGAGGAUCACCCAUGUAGUAAUAUCUUGUAGU | 104 nM | 71.2 nM | – | – | –
2 | CACUACAUGAGGAUCACCCAUGUAUACUGACGAGGACCGGUACGGCCGCCACUCGAACCGAAACCGACUUCAUUCUGUGUACCAU | – | – | – | – | apparent Kd (designed as: ON switch for tryptophan, no ligand): 15.4 nM; apparent Kd (ligand present: tryptophan, designed as: ON switch for tryptophan): 16.2 nM
3 | CGACACCAGGCAAUCCAUCACCCGGCUGAUACCAGCUCUUUUGGAAGCCCUUGGCAGCAGAGAACAUGAGGAUCACCCAUGUCAG | – | – | – | – | apparent Kd (designed as: OFF switch for theophylline, no ligand): 14.6 nM; apparent Kd (ligand present: theophylline, designed as: OFF switch for theophylline): 21.2 nM
4 | UCCUUACACAUGAGGAUCACCCAUGUAUCCACAGGUUGAGGGCAGGAUAUACAUAAUUUGACCUUGUAGAAGGGCCUGACAAAA | – | – | 213 nM | 103 nM | –
5 | AAUGACGCGAAGAAGGACUGAUACCAGCUAAAAGUAGGAUAUUCUGAACGUGGACGGUUUACAUGAGGAUCACCCAUGUAUGAA | – | – | 9.29 nM | 9.01 nM | –
6 | AGUAAAGUAGAAGGAUAUCACGAACAUGAGGAUCACCCAUGUUAAGAUCGGCGUGAGACAACAGAUGAGAAGGACUAAUAUGCU | – | – | 10.9 nM | 10.2 nM | –
7 | AGCGCUUAACCAUAGGAUAUAUUGAUCAUUACAUGAGGAUCACCCAUGUGUCGAAGAAGGCAAUCAUAGAAGGAUGUCAUGUCGCU | 26.7 nM | 17.3 nM | – | – | –
8 | CAAAUGAGAGGAUAUACAAUUAGAUUUCAAAGUCACAUCAGACAUGAGGAUCACCCAUGUAGAAGGCUCGGAUA | – | – | 23.7 nM | 193 nM | –
9 | UACGUGUUAGGAUAUCGAGUAGUAUGGCUGGCCUGCAAAACCGAGAAGGAACAUGAGGAUCACCCAUGUAUCUU | – | – | 8.05 nM | 11.3 nM | –
10 | GACAUCAUAGGAGGAUAUGUUUUCUAAAGACUGACAGAAGGCCAGAACAGUAAGAACAAAAGACAUGAGGAUCACCCAUGUGUU | 16.6 nM | 9.36 nM | – | – | –
11 | ACGAGGUACACAGGAUAUGCAAACAUGAGGAUCACCCAUGUGUUCGCCAAUAUCGUGAAUGUGUCGCAGAAGGGUGGUAGUCUA | 12.3 nM | 9.83 nM | – | – | –
12 | AGUUGAGGAGGAUAUACAUGAGGAUCACCCAUGUGACUGUGUCUGUUGCGCUGGAUCGGUAGAAGGCCUUAGUA | – | – | 12.2 nM | 16.4 nM | –
13 | CGGAAACAAGUAGGAUAUCACUUGAAUGUACAUGAGGAUCACCCAUGUUCCUUACGGCCGCGUUUUGAGAAGGACUAUUCAAAA | – | – | 17.6 nM | 15 nM | –
14 | GAAAUAUAGUCAGGAUAUCAGGACAUGAGGAUCACCCAUGUACUGAAUGGGCUGGUGAAAAGAGAUGAGAAGGGACACACUAGA | – | – | 6.23 nM | 5.78 nM | –
15 | UAAAGAUGUGCAGGAUAUUAGAAACGGCGGGAACUUAAAUUCAAACAUGAGGAUCACCCAUGUAAUAAGAAGGGCAAACUAAGA | – | – | 15.9 nM | 20.6 nM | –
16 | GAUAGUGAUCCGGGUUACAUGAGGAUCACCCAUGUUACAAAUAGAAGGUCAGAACAAAAUUGAAAGAAGGAUAUAUUUUCAUUG | – | – | 44.1 nM | 39.6 nM | –
17 | UGAUCAGAACAGAAGGAGUAGUCUGCCUUGCUACUAGGAUAUGUUACAUGAGGAUCACCCAUGUGUUUAGGAUUGCCAUAAAGG | 13.1 nM | 9.08 nM | – | – | –
18 | GCUAGCGGUAAGAAGGCAUAGACCAAAACUUCAUGAGGAUAUUAUUUGCGGCAUUCGCUCCAAGGACAUGAGGAUCACCCAUGU | 15.4 nM | 16.3 nM | – | – | –
19 | CACAAGUCGUAGGAUAUCACCACAAAUAGCUGCUGAGAAGGACGGACAUGAGGAUCACCCAUGUGUUCCGCAAU | – | – | 14.8 nM | 23.8 nM | –
20 | AAUGGAAGGGAGAAGGCACGCUCUGUCGAACCGUGAGGAUAUCCAUCGGGUAAUAUACAUGAGGAUCACCCAUGUGGCGUCCAG | 25.8 nM | 14.6 nM | – | – | –
